Converted amounts (≈) assume the structure as drawn.
What was measured:
Plasmodium falciparum K1 = assay: WHO-TDR: Malaria; assay type: functional, organism-based, Homo sapiens; conditions: Erythrocyte
How it was run: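 Antiplasmodial potency, expressed as IC50, was measured in a whole-organism assay on intra-erythrocytic Plasmodium falciparum K1 in human red blood cells. The screened library held 10,000 diverse compounds from Life Chemicals.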

Onchocerca lienalis = assay: WHO-TDR: Onchocerciasis; assay type: functional; set-up: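 at 12.5 µM on microfilariae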
How it was run: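 Microfilariae of Onchocerca ochengi or Onchocerca lienalis, animal pathogens standing in for the human parasite, were exposed to compounds in a whole-organism screen. The compounds came from a 10,000-compound diverse Life Chemicals library filtered for drug-likeness and reactive groups. Results are expressed as percent inhibition and IC50.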

Trypanosoma cruzi = assay: WHO-TDR: Chagas disease; assay type: functional, organism-based, Homo sapiens; conditions: MRC5
How it was run: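 Each IC50 reflects antiparasitic potency against intracellular amastigotes of Trypanosoma cruzi Tulahuen CL2 beta-galactosidase strain. These were cultured in MRC-5SV2 human lung fibroblasts and exposed to a 10,000-compound diverse Life Chemicals library screened according to published standard procedures with a reference drug as positive control.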

Schistosoma mansoni = assay: WHO-TDR: Schistosomiasis; assay type: functional; set-up: concentration or dose not given beside the values
How it was run: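 In this whole-organism assay, larval and/or adult worms of Schistosoma mansoni (Puerto Rican strain) were exposed to compounds from a diverse Life Chemicals library of 10,000 members. A reference drug served as positive control. Activity is stated as percent inhibition and IC50.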

[1] = test system: Trypanosoma brucei brucei; assay: WHO-TDR: Human African Trypanosomiasis (HAT); assay type: functional, organism-based; conditions: Squib-427
How it was run: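 Antiparasitic potency is reported as IC50. The screen covered 10,000 compounds from a diverse Life Chemicals library, filtered for drug-likeness and reactive groups, tested on whole bloodstream-form Trypanosoma brucei of the Squib 427 strain.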

[2] = WHO-TDR: Cytotoxicity; assay type: toxicity, cell-based; conditions: human, MRC5 cells
Leishmania infantum = assay: WHO-TDR: Leishmaniasis; assay type: functional, organism-based, Mus musculus; conditions: Macrophage
How it was run: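 Antiparasitic potency, reported as IC50, was measured against intracellular Leishmania infantum amastigotes. The parasite strain was MHOM/MA(BE)/67, and murine peritoneal macrophages served as host cells for the screen of a 10,000-compound diverse library from Life Chemicals.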

Row | IC50 (Plasmodium falciparum K1) [µg/mL] | IC50 [1] [µg/mL] | IC50 (Leishmania infantum) [µg/mL] | Compound | % Inhibition (Onchocerca lienalis) [%] | IC50 (Trypanosoma cruzi) [µg/mL] | % Inhibition (Schistosoma mansoni) [%] | IC50 [2] [µg/mL]
1 | 1.82 (≈ 4.04 µM) | 0.35 (≈ 0.779 µM) | 4.72 (≈ 10.5 µM) | CCOc1ccc2nc(N(CCN(C)C)C(=O)c3cc4ccccc4cc3OC)sc2c1 | 0 | 0.425 (≈ 0.945 µM) | 0 | 4.28 (≈ 9.53 µM)
2 | 0.398 (≈ 0.923 µM) | 0.352 (≈ 0.817 µM) | 4.54 (≈ 10.5 µM) | CN(C)CCCN(C(=O)c1nc2ccccc2s1)c1nc2c(Cl)cccc2s1 | 0 | 0.239 (≈ 0.555 µM) | 33.3 | 0.526 (≈ 1.22 µM)
3 | > 10.9 | > 10.9 | > 10.9 | COc1ccc(-c2nnc(NC(=O)c3cccc(C(F)(F)F)c3)o2)cc1 | 0 | 0.844 (≈ 2.32 µM) | 0 | 10.1 (≈ 27.9 µM)
4 | 3.39 (≈ 8.08 µM) | 4.33 (≈ 10.3 µM) | > 13.7 | CN(C)CCN(C(=O)CCSc1ccccc1)c1nc2c(Cl)cccc2s1 | 0 | 4.15 (≈ 9.88 µM) | 75 | > 13.7
5 | 1.2 (≈ 2.82 µM) | 0.383 (≈ 0.902 µM) | 5.12 (≈ 12 µM) | O=C(CSc1nnc(NC(=O)c2cccs2)s1)NCc1ccccc1Cl | 13.3 | 4.32 (≈ 10.2 µM) | 16.7 | 4.21 (≈ 9.91 µM)
6 | 3.42 (≈ 7.71 µM) | 2 (≈ 4.52 µM) | 0.466 (≈ 1.05 µM) | O=C(CSc1nnc(NC(=O)COc2ccc(Cl)cc2)s1)NCC1CCCO1 (stereo not given) | 13.3 | 0.416 (≈ 0.939 µM) | 0 | 3.54 (≈ 7.99 µM)
7 | > 11 | > 11 | > 11 | CCOc1ccc(C(=O)Nc2nc3c(Cl)ccc(Cl)c3s2)cc1 | 33.34 | > 11 | 100 | > 11
8 | > 9.55 | > 9.55 | > 9.55 | N#Cc1ccsc1NC(=O)C(c1ccccc1)c1ccccc1 | 0 | > 9.55 | 100 | > 9.55
9 | 1.45 (≈ 2.9 µM) | 0.356 (≈ 0.71 µM) | 5.1 (≈ 10.2 µM) | CN(C)CCN(C(=O)c1cccc(N2C(=O)CCC2=O)c1)c1nc2ccc(Br)cc2s1 | 0 | 4.94 (≈ 9.85 µM) | 33.3 | > 16.1
10 | 3.44 (≈ 6.46 µM) | 5.59 (≈ 10.5 µM) | 5.53 (≈ 10.4 µM) | CN(C)CCCN(C(=O)c1ccc(S(=O)(=O)N(C)C2CCCCC2)cc1)c1nc2c(F)cccc2s1 | 0 | 5.16 (≈ 9.69 µM) | 0 | 3.08 (≈ 5.78 µM)
11 | 2.68 (≈ 8.87 µM) | 0.633 (≈ 2.09 µM) | 1.95 (≈ 6.46 µM) | CC(C)(C)c1ccc(C(=O)Nc2sccc2C(N)=O)cc1 | 13.3 | 2.41 (≈ 7.98 µM) | 0 | 4.3 (≈ 14.2 µM)
12 | > 9.01 | 0.152 (≈ 0.506 µM) | > 9.01 | O=C(NCCc1csc(-c2ccccc2)n1)C1CCCC1 | 0 | 0.345 (≈ 1.15 µM) | 0 | > 9.01
13 | 1.45 (≈ 3.95 µM) | 0.356 (≈ 0.967 µM) | 5.1 (≈ 13.9 µM) | O=C(Nc1nnc(SCc2ccccc2Cl)s1)C1CCCCC1 | 0 | 4.94 (≈ 13.4 µM) | 0 | > 11
14 | 1.44 (≈ 3.28 µM) | 0.428 (≈ 0.975 µM) | 0.467 (≈ 1.06 µM) | O=C(CSc1nnc(NC(=O)COc2ccc(Cl)cc2)s1)NCc1ccco1 | 6.7 | 0.408 (≈ 0.93 µM) | 0 | 0.462 (≈ 1.05 µM)
15 | 0.126 (≈ 0.297 µM) | 3.87 (≈ 9.15 µM) | 4.06 (≈ 9.62 µM) | O=C(CCS(=O)(=O)c1ccccc1)Nc1nc(-c2cccc3ccccc23)cs1 | 6.7 | 0.657 (≈ 1.55 µM) | 0 | 1.67 (≈ 3.96 µM)

Further lines, the compound ahead of its results:

Row | Compound | IC50 (Plasmodium falciparum K1) [µg/mL] | IC50 [1] [µg/mL] | IC50 (Leishmania infantum) [µg/mL] | % Inhibition (Onchocerca lienalis) [%] | IC50 (Trypanosoma cruzi) [µg/mL] | % Inhibition (Schistosoma mansoni) [%] | IC50 [2] [µg/mL]
16 | Fc1ccccc1CSc1ccc(-c2ccccn2)nn1 | > 8.92 | > 8.92 | > 8.92 | 97 | > 8.92 | 8.3 | > 8.92
17 | O=S(=O)(NCC(c1cccnc1)N1CCN(c2ccccc2F)CC1)c1cc(F)ccc1F (stereo not given) | 4.27 (≈ 8.96 µM) | 4.74 (≈ 9.95 µM) | > 14.3 | 0 | 0.265 (≈ 0.556 µM) | 0 | > 14.3
18 | CC(Sc1ccc2nnc(CCNC(=O)c3ccccc3)n2n1)c1ccccc1 (stereo not given) | 3.16 (≈ 7.83 µM) | 3.3 (≈ 8.17 µM) | 0.392 (≈ 0.971 µM) | 0 | 5.24 (≈ 13 µM) | 66.7 | > 12.1
19 | COc1ccc(C(=O)Nc2nnc(SCC(=O)NCc3ccccc3Cl)s2)c(OC)c1 | 3.64 (≈ 7.61 µM) | 4.66 (≈ 9.73 µM) | > 14.4 | 0 | > 14.4 | 100 | > 14.4
20 | COc1ccccc1NC(=O)Nc1nc(CC(=O)N2CCN(c3cccc(C(F)(F)F)c3)CC2)cs1 | 4.27 (≈ 8.23 µM) | 3.43 (≈ 6.59 µM) | > 15.6 | 0 | 0.93 (≈ 1.79 µM) | 0 | > 15.6
21 | O=C(CSc1nnc(NC(=O)COc2ccc(Cl)cc2)s1)NCc1ccc2c(c1)OCO2 | 1.72 (≈ 3.48 µM) | 4.51 (≈ 9.14 µM) | 0.451 (≈ 0.914 µM) | 13.3 | 0.433 (≈ 0.879 µM) | 0 | 3.34 (≈ 6.77 µM)
22 | CCN(CC)CCSc1ccc(-c2sc(-c3ccc(F)cc3)nc2C)nn1 | 0.5 (≈ 1.24 µM) | 0.314 (≈ 0.78 µM) | 3.82 (≈ 9.49 µM) | 6.7 | 3.25 (≈ 8.09 µM) | 0 | > 12.1
23 | CN(C(=O)CN1CC(=O)Oc2ccccc21)c1ccc(O)cc1 | 2.22 (≈ 7.11 µM) | 2.66 (≈ 8.52 µM) | 3.03 (≈ 9.71 µM) | 20 | 0.548 (≈ 1.75 µM) | 0 | 2.96 (≈ 9.49 µM)
24 | Cc1cc(NC(=O)CSc2ccc3nnc(-c4cccs4)n3n2)no1 | 0.155 (≈ 0.416 µM) | > 11.2 | 4.29 (≈ 11.5 µM) | 6.7 | 4.97 (≈ 13.4 µM) | 0 | > 11.2
25 | CCOC(=O)Cn1/c(=N/C(=O)c2ccc(N3C(=O)CCC3=O)cc2)sc2c(C)cc(C)cc21 | 9.4 (≈ 20.2 µM) | > 9.4 | 0.304 (≈ 0.654 µM) | 13.3 | > 9.4 | 0 | > 9.4

— ChEMBL document CHEMBL2093137, “WHO-TDR NTD Screening”
